Laboratory results published in ChEMBL document CHEMBL1149822, “Synthesis, antimicrobial and anti-inflammatory activities of some 1,2,4-triazolo[3,4-b][1,3,4]thiadiazoles and 1,2,4-triazolo[3,4-b][1,3,4]thiadiazines bearing trichlorophenyl moiety” (2008).
Converted amounts (≈) assume the structure as drawn.

How the values were obtained:
Type in all cases: functional
[1] = tested on: Trichophyton mentagrophytes; test: Antifungal activity against Trichophyton mentagrophytes at […] ug/ml after 3 to 4 days; conditions: read-out: IZ
Aspergillus flavus [2] = test: Antifungal activity against Aspergillus flavus NCIM 524 at […] ug/ml after 3 to 4 days; conditions: read-out: IZ
Escherichia coli [3] = test: microbe, parasite or virus in culture; conditions: ATCC25922, read-out: IZ
Staphylococcus aureus [4] = test: Antibacterial activity against Staphylococcus aureus ATTC 25923 after 16 to 18 hrs by serial plate dilution method
Summary of the method: (§1)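 Serial dilutions were made in Mueller-Hinton broth in tubes, adjusted to […] with phosphate buffer, and inoculated with a standardized bacterial suspension. Tubes were incubated at 37 °C for 16–18 h. MIC was taken as the lowest concentration with no visible growth.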

[5] = tested on: Trichophyton mentagrophytes; test: Antifungal activity against Trichophyton mentagrophytes by serial plate dilution method
Pseudomonas aeruginosa [6] = test: Antibacterial activity against Pseudomonas aeruginosa ATTC 27853 after 16 to 18 hrs by serial plate dilution method; conditions: ATCC27853; summary of the method: as §1
Aspergillus flavus [7] = test: Antifungal activity against Aspergillus flavus NCIM 524 by serial plate dilution method
Summary of the method: (§2)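 Agar of peptone 1 g, D-glucose 4 g and agar 2 g per 100 mL water, pH 5.7, was lawned with a fungal spore suspension in normal saline. The excess was decanted and plates were dried at 37 °C for 1 h. Wells were punched and compounds in DMSO were added, with a DMSO control. Plates were run in triplicate at 37 °C for 3–4 days, and the inhibition zone diameter was measured.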

Talaromyces marneffei [8] = test: Antifungal activity against Penicillium marneffei by serial plate dilution method; summary of the method: as §2
Staphylococcus aureus [9] = test: Antibacterial activity against Staphylococcus aureus ATTC 25923 at […] ug/ml after 3 to 4 days; conditions: read-out: IZ
Pseudomonas aeruginosa [10] = test: microbe, parasite or virus in culture; conditions: ATCC27853, read-out: IZ
Aspergillus fumigatus [11] = test: Antifungal activity against Aspergillus fumigatus NCIM 902 at […] ug/ml after 3 to 4 days; conditions: read-out: IZ
Aspergillus fumigatus [12] = test: Antifungal activity against Aspergillus fumigatus NCIM 902 by serial plate dilution method
Escherichia coli [13] = test: Antibacterial activity against Escherichia coli ATTC 25922 after 16 to 18 hrs by serial plate dilution method; conditions: ATCC25922; summary of the method: as §1
Klebsiella pneumoniae [14] = test: Antibacterial activity against Klebsiella pneumoniae after 16 to 18 hrs by serial plate dilution method; summary of the method: as §1
Klebsiella pneumoniae [15] = test: microbe, parasite or virus in culture; conditions: read-out: IZ
Talaromyces marneffei [16] = test: Antifungal activity against Penicillium marneffei at […] ug/ml after 3 to 4 days; conditions: read-out: IZ
Rattus norvegicus = test: Antiinflammatory activity against carrageenan-induced paw oedema in albino rat at 50 mg/kg, po relative to control
Summary of the method: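 Albino rats of 180–250 g were fasted 18 h and placed in groups of six. Samples were suspended in 2% w/v acacia mucilage, and the vehicle group served as control. 30 min after dosing, carrageenan (1 mg mL⁻¹, 0.1 mL) was injected subcutaneously into the right hind paw. Paw volume was measured immediately and at 3 h, and % oedema inhibition was calculated versus vehicle controls.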

Pseudomonas aeruginosa [17] = test: Antibacterial activity against Pseudomonas aeruginosa ATTC 27853 at 12 ug/ml after 3 to 4 days; conditions: ATCC27853, read-out: IZ
Summary of the method: (§3)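 Agar well diffusion. Plates were seeded with a bacterial suspension, the excess was decanted and plates were dried at 37 °C for 1 h. Wells were punched and compounds in DMSO were added, with DMSO wells as control. Plates were run in triplicate at 37 °C for 3–4 days and zones of inhibition were scored.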

Klebsiella pneumoniae [18] = test: Antibacterial activity against Klebsiella pneumoniae at 12 ug/ml after 3 to 4 days; conditions: read-out: IZ; summary of the method: as §3

MIC (Staphylococcus aureus [4]) [µg/mL]	MIC [5] [µg/mL]	MIC (Pseudomonas aeruginosa [6]) [µg/mL]	MIC (Aspergillus flavus [7]) [µg/mL]	MIC (Talaromyces marneffei [8]) [µg/mL]	MIC (Aspergillus fumigatus [12]) [µg/mL]	MIC (Escherichia coli [13]) [µg/mL]	MIC (Klebsiella pneumoniae [14]) [µg/mL]	Compound	zone of inhibition at 6.25 µg/mL [1] [mm]	zone of inhibition at 6.25 µg/mL (Aspergillus flavus [2]) [mm]	zone of inhibition at 6.25 µg/mL (Escherichia coli [3]) [mm]	zone of inhibition at 6.25 µg/mL (Staphylococcus aureus [9]) [mm]	zone of inhibition at 6.25 µg/mL (Pseudomonas aeruginosa [10]) [mm]	zone of inhibition at 6.25 µg/mL (Aspergillus fumigatus [11]) [mm]	zone of inhibition at 6.25 µg/mL (Klebsiella pneumoniae [15]) [mm]	zone of inhibition at 6.25 µg/mL (Talaromyces marneffei [16]) [mm]	inhibition in vivo at 50 mg/kg (Rattus norvegicus) [%]	zone of inhibition at 12 µg/mL (Pseudomonas aeruginosa [17]) [mm]	zone of inhibition at 12 µg/mL (Klebsiella pneumoniae [18]) [mm]
6.25 (≈ 13.7 µM)	6.25 (≈ 13.7 µM)	6.25 (≈ 13.7 µM)	6.25 (≈ 13.7 µM)	6.25 (≈ 13.7 µM)	6.25 (≈ 13.7 µM)	6.25 (≈ 13.7 µM)	6.25 (≈ 13.7 µM)	NC(=O)c1cc(C2=Nn3c(nnc3-c3cc(Cl)cc(Cl)c3Cl)SC2)ccc1O	16	16	16	16	16	16	16	16			
6.25 (≈ 14.5 µM)	6.25 (≈ 14.5 µM)	6.25 (≈ 14.5 µM)	6.25 (≈ 14.5 µM)	6.25 (≈ 14.5 µM)	6.25 (≈ 14.5 µM)	6.25 (≈ 14.5 µM)	6.25 (≈ 14.5 µM)	Clc1ccc(C2=Nn3c(nnc3-c3cc(Cl)cc(Cl)c3Cl)SC2)cc1	16	16	16	16	16	16	16	16	30.6		
6.25 (≈ 14.4 µM)	6.25 (≈ 14.4 µM)	12 (≈ 27.7 µM)	6.25 (≈ 14.4 µM)	6.25 (≈ 14.4 µM)	6.25 (≈ 14.4 µM)	6.25 (≈ 14.4 µM)	6.25 (≈ 14.4 µM)	Clc1cc(Cl)c(Cl)c(-c2nnc3sc(-c4cccc5ncccc45)nn23)c1	16	16	16	16		16	16	16	9.67	11	
6.25 (≈ 15.3 µM)	6.25 (≈ 15.3 µM)	12 (≈ 29.3 µM)	6.25 (≈ 15.3 µM)	6.25 (≈ 15.3 µM)	6.25 (≈ 15.3 µM)	6.25 (≈ 15.3 µM)	12 (≈ 29.3 µM)	Cc1ccc(C2=Nn3c(nnc3-c3cc(Cl)cc(Cl)c3Cl)SC2)cc1	16	16	16	16		16		16	19.4	11	11
6.25 (≈ 14.1 µM)	6.25 (≈ 14.1 µM)	6.25 (≈ 14.1 µM)	6.25 (≈ 14.1 µM)	6.25 (≈ 14.1 µM)	6.25 (≈ 14.1 µM)	6.25 (≈ 14.1 µM)	6.25 (≈ 14.1 µM)	CSc1ccc(C2=Nn3c(nnc3-c3cc(Cl)cc(Cl)c3Cl)SC2)cc1	16	16	16	16	16	16	16	16	9.67		
6.25 (≈ 13.5 µM)	6.25 (≈ 13.5 µM)	6.25 (≈ 13.5 µM)	6.25 (≈ 13.5 µM)	6.25 (≈ 13.5 µM)	6.25 (≈ 13.5 µM)	6.25 (≈ 13.5 µM)	6.25 (≈ 13.5 µM)	Clc1cc(Cl)c(Cl)c(-c2nnc3sc(-c4ccncc4Br)nn23)c1	16	16	16	16	16	16	16	16	19.4		
